# In ChEMBL document CHEMBL1151261, “Antineoplastic agents. 509: synthesis of fluorcombstatin phosphate and related 3-halostilbenes(1)” (J Nat Prod, 2005):
# Activity calls are given as the source filed them. The rule behind the calls is not given here.
# What was measured:
# KM-20L2 = test: Cytotoxicity against human KM20L2 cells after 48 hrs by sulforhodamine B assay; format: functional; settings: KM-20L2, 48 h
# Summary of the method: (§1)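 Human tumor lines exposed to compound for 48 h, then fixed with trichloroacetic acid and stained with sulforhodamine B (NCI standard protocol); optical density read on a microplate reader. GI50 is the concentration giving a 50% reduction in net protein increase, calculated from optical density data.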
# DU-145 = test: Cytotoxicity against human DU145 cells after 48 hrs by sulforhodamine B assay; format: functional; settings: DU-145, 48 h; summary of the method: as §1
# Cryptococcus neoformans = test: Antimicrobial activity against Cryptococcus neoformans ATCC 90112 after 72 hrs by broth microdilution assay; format: functional; settings: ATCC 90112, 72 h
# Summary of the method: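 Yeast NCCLS broth microdilution (M27-A). Inoculum 0.5 to 2.5×10^3 CFU/mL; 2-fold dilutions in 0.165 M MOPS-buffered RPMI 1640, pH 7.0; compound from DMSO, DMSO-only turbidity control; 35 °C without agitation; read at 72 h (Cryptococcus). MIC = lowest concentration giving no visible growth.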
# Staphylococcus aureus [1] = test: Antimicrobial activity against Staphylococcus aureus ATCC 29213 after 24 hrs by broth microdilution assay; format: functional; settings: ATCC 29213, 24 h
# Summary of the method: (§2)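 NCCLS bacterial broth microdilution (M7-A5). Overnight colonies diluted to about 5×10^5 CFU/mL final; 2-fold compound dilutions (DMSO stock) in cation-adjusted Mueller Hinton II broth; DMSO turbidity control; 35 °C without agitation, 24 h. MIC = lowest concentration with optically clear wells.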
# Streptococcus pneumoniae = test: Antimicrobial activity against Streptococcus pneumoniae ATCC 6303 after 24 hrs by broth microdilution assay; format: functional; settings: ATCC 6303, 24 h
# Summary of the method: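 Streptococcus tested by NCCLS broth microdilution in cation-adjusted MHII broth with 3% lysed horse blood. Final inoculum about 5×10^5 CFU/mL; 2-fold compound dilutions from DMSO; DMSO turbidity control; 35 °C without agitation, 24 h. MIC = lowest concentration with no visible growth.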
# Micrococcus luteus = test: Antimicrobial activity against Micrococcus luteus Presque Isle 456 after 24 hrs by broth microdilution assay; format: functional; summary of the method: as §2
# Neisseria gonorrhoeae = test: Antimicrobial activity against Neisseria gonorrhoeae ATCC 49226 after 24 hrs by broth microdilution assay; format: functional; settings: ATCC 49226, 24 h
# Summary of the method: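 Neisseria tested by NCCLS broth microdilution in gonococcal typing broth. Final inoculum about 5×10^5 CFU/mL; 2-fold compound dilutions from DMSO; DMSO turbidity control; 37 °C with 5% CO₂ without agitation, 24 h. MIC = lowest concentration with no visible growth.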
# Candida albicans = test: Antimicrobial activity against Candida albicans ATCC 90028 at 64 ug/mL after 48 hrs by broth microdilution assay; format: functional, organism-based
# Summary of the method: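 Yeast NCCLS broth microdilution (M27-A). Inoculum 0.5 to 2.5×10^3 CFU/mL; 2-fold dilutions in 0.165 M MOPS-buffered RPMI 1640, pH 7.0; compound from DMSO, DMSO-only turbidity control; 35 °C without agitation; read at 48 h (Candida). MIC = lowest concentration giving no visible growth.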
# Enterococcus faecalis = test: Antimicrobial activity against Enterococcus faecalis ATCC 29212 at 64 ug/mL after 24 hrs by broth microdilution assay; format: functional, organism-based; summary of the method: as §2
# Escherichia coli = test: Antimicrobial activity against Escherichia coli ATCC 25922 at 64 ug/mL after 24 hrs by broth microdilution assay; format: functional, organism-based; summary of the method: as §2
# Enterobacter cloacae = test: Antimicrobial activity against Enterobacter cloacae ATCC 13047 at 64 ug/mL after 24 hrs by broth microdilution assay; format: functional, organism-based; summary of the method: as §2
# [2] = tested on: Stenotrophomonas maltophilia; test: Antimicrobial activity against Stenotrophomonas maltophilia ATCC 13637 at 64 ug/mL after 24 hrs by broth microdilution assay; format: functional, organism-based; summary of the method: as §2
# NCI-H460 = test: Cytotoxicity against human NCI-H460 cells after 48 hrs by sulforhodamine B assay; format: functional; settings: NCI-H460, 48 h; summary of the method: as §1
# BXPC-3 = test: Cytotoxicity against human BxPC3 cells after 48 hrs by sulforhodamine B assay; format: functional; settings: BXPC-3, 48 h; summary of the method: as §1
# MCF7 = test: Cytotoxicity against human MCF7 cells after 48 hrs by sulforhodamine B assay; format: functional; settings: MCF7, 48 h; summary of the method: as §1
# SF-268 = test: Cytotoxicity against human SF268 cells after 48 hrs by sulforhodamine B assay; format: functional; settings: SF-268, 48 h; summary of the method: as §1
# P388 = test: Cytotoxicity against mouse P388 cells after 48 hrs by Coulter particle counting; settings: P388, 48 h, read-out: ED50 (the source's name)
# [3] = Inhibition of tubulin polymerization
# Summary of the method: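 Turbidimetry at 350 nm. Compound at varying concentrations preincubated with 10 μM (1.0 mg/mL) purified tubulin, chilled on ice, then 0.4 mM GTP added and polymerization followed at 30 °C. Extent of polymerization at 20 min measured.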
# [4] = Displacement of [3H]colchicine from tubulin
# Summary of the method: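 [3H]colchicine binding with 1.0 μM tubulin, 5.0 μM [3H]colchicine and inhibitor at 1.0 μM.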
# HUVEC [5] = test: Induction of microtubule damage in HUVEC at 1 uM after 30 mins; format: functional, cell-based; settings: Homo sapiens
# Summary of the method: (§3)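 Primary HUVECs from umbilical cords grown in M199 with 20% human serum, CD31-authenticated. About 3×10^4 cells on gelatin-coated coverslips, 24 h at 37 °C, then compound from DMSO for 30 min to 4 h, in duplicate. Cells methanol-fixed, stained with anti-α-tubulin and TRITC secondary plus Hoechst, imaged by confocal microscopy and scored for microtubule damage.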
# HUVEC [6] = test: Induction of microtubule damage in HUVEC at 1 uM after 1 hr; format: functional, cell-based; settings: Homo sapiens; summary of the method: as §3
# HUVEC [7] = test: Induction of microtubule damage in HUVEC at 1 uM after 2 hrs; format: functional, cell-based; settings: Homo sapiens; summary of the method: as §3
# HUVEC [8] = test: Induction of microtubule damage in HUVEC at 1 uM after 4 hrs; format: functional, cell-based; settings: Homo sapiens; summary of the method: as §3
# HUVEC [9] = test: Induction of microtubule depolymerization in HUVEC at 10 uM after 30 mins; format: functional, cell-based; settings: Homo sapiens; summary of the method: as §3
# HUVEC [10] = test: Induction of microtubule depolymerization in HUVEC at 10 uM after 1 hr; format: functional, cell-based; settings: Homo sapiens; summary of the method: as §3
# HUVEC [11] = test: Induction of microtubule depolymerization in HUVEC at 10 uM after 2 hrs; format: functional, cell-based; settings: Homo sapiens; summary of the method: as §3
# HUVEC [12] = test: Induction of microtubule depolymerization in HUVEC at 10 uM after 4 hrs; format: functional, cell-based; settings: Homo sapiens; summary of the method: as §3
# [13] = Cytotoxicity against HUVEC; format: cell-based; settings: human, HUVEC cells; read-out: ED50 (the source's name)
# Summary of the method: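 Commercial HUVECs grown in EGM-2 medium. Growth measured by the sulforhodamine B assay: 48 h exposure, TCA fixation, SRB stain, optical density read. ED50 = concentration giving 50% inhibition, taken from plotted data.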
# HUVEC [14] = test: Reduction of cord length in HUVEC at 0.01 ug/mL; format: functional, cell-based; settings: Homo sapiens
# Summary of the method: (§4)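 Matrigel cord formation (NCI DTP protocol). Commercial HUVECs in EGM-2; Matrigel polymerized 15 min at RT then 30 min at 37 °C; 100 μL of 2×10^5 cells/mL plus compound solution; 24 h incubation. Imaged by inverted microscope; cord length and junction number compared with untreated controls.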
# HUVEC [15] = test: Reduction of cord length in HUVEC at 0.001 ug/mL; format: functional, cell-based; settings: Homo sapiens; summary of the method: as §4
# HUVEC [16] = test: Reduction of junction numbers in HUVEC at 0.01 ug/mL; format: functional, cell-based; settings: Homo sapiens; summary of the method: as §4
# HUVEC [17] = test: Reduction of junction numbers in HUVEC at 0.001 ug/mL; format: functional, cell-based; settings: Homo sapiens; summary of the method: as §4
# Staphylococcus aureus [18] = test: Antimicrobial activity against Staphylococcus aureus ATCC 29213 at 64 ug/mL after 24 hrs by broth microdilution assay; format: functional, organism-based; summary of the method: as §2
Compound,GI50 (KM-20L2) [µg/mL],GI50 (DU-145) [µg/mL],MIC (Cryptococcus neoformans) [µg/mL],MIC (Streptococcus pneumoniae) [µg/mL],MIC (Micrococcus luteus) [µg/mL],MIC (Neisseria gonorrhoeae) [µg/mL],Activity (Candida albicans),Activity (Enterococcus faecalis),Activity (Escherichia coli),Activity (Enterobacter cloacae),Activity [2],GI50 (NCI-H460) [µg/mL],GI50 (BXPC-3) [µg/mL],GI50 (MCF7) [µg/mL],GI50 (SF-268) [µg/mL],EC50 (P388) [µg/mL],other results
COc1ccc(/C=C/c2cc(F)c(OC)c(OC)c2)cc1O,0.53,0.18,64,64,16,8,inactive,inactive,inactive,inactive,inactive,0.18,2.2,0.051,0.35,0.253,MIC (Staphylococcus aureus [1]): 32 µg/mL
COc1ccc(/C=C\c2cc(F)c(OC)c(OC)c2)cc1O [FLUORCOMBSTATIN],> 1,0.0019,64,64,32,32,inactive,inactive,inactive,inactive,inactive,< 0.0032,0.745,< 0.0027,< 0.0016,< 0.002,IC50 [3]: 1500 nM; Activity [4]: 75%; Activity (HUVEC [5]): Active; Activity (HUVEC [6]): Active; Activity (HUVEC [7]): Active; Activity (HUVEC [8]): Active; Activity (HUVEC [9]): Active; Activity (HUVEC [10]): Active; Activity (HUVEC [11]): Active; Activity (HUVEC [12]): Active; CC50 [13]: 0.00025 µg/mL; Activity (HUVEC [14]): Active; Activity (HUVEC [15]): Active; Activity (HUVEC [16]): Active; Activity (HUVEC [17]): Active; Activity (Staphylococcus aureus [18]): inactive
